In the library only some 2.3% were active in any assay of this set; here they are far more common.
TRPC4 PAM = allosterically enhances the mouse TRPC4 cation channel. Q9QUQ5. HEK293 TRPC4beta/mu-opioid, DAMGO EC20, Fluo-4 Ca2+ flux; stronger effect = higher value. B-score at 10 µM. hit rate 0.42% among 310,000. AID 2227;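 active = B-score of calcium response area above 5 SD of library B-scores, with initial fluorescence ratio within 5 SD of library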;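 also: B-score of integrated fluorescence ratio over time as area under calcium response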
TRPC4 act = opens the mouse TRPC4 cation channel; B-score at 10 µM; HEK293 TRPC4beta/mu-opioid, Fluo4 calcium fluorescence; stronger effect = higher value; hit rate 0.49% among 310,000; Q9QUQ5;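 active = B-score above 5 SD of library B-scores, and initial fluorescence ratio not above library mean plus 5 SD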;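 also: positive B-score marks a calcium rise read as TRPC4 activation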
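system = HEK293 cells stably co-expressing mouse TRPC4beta and mu-opioid receptor | schedule = Fluo4 dye loading 45 min at room temperature, 110 s recording | measure = B-scored integrated calcium fluorescence ratio | signal = Fluo4 calcium-sensitive dye fluorescence, kinetic, 1 Hz baseline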
TRPC6 inhibitor = inhibitors of mouse TRPC6 channel | Q61143 | HEK293-TRPC6, membrane potential dye, ACh-evoked depolarization; stronger effect = lower value | B-score at 10 µM | hit rate 1.1% among 310,000;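 active = B-score under library mean minus 3 SD, initial fluorescence not abnormally high, positive integrated signal ratio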;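 also: B-score derived from integrated fluorescence ratio over the kinetic read; more negative B-score means stronger inhibition of depolarization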
TRPC4 block = inhibitors of mouse TRPC4 channel; B-score at 10 µM; HEK293 TRPC4beta/mu-opioid, DAMGO-evoked Fluo4 calcium flux; stronger effect = lower value; Q9QUQ5; hit rate 0.39% among 300,000;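 active = B-score over 3 SD under the library average, no early fluorescence shift, positive overall ratio signal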
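Signal: kinetic Fluo4 fluorescence imaging of calcium influx. Material: stable TRPC4beta/mu-opioid receptor HEK293 cells. Probe or stimulus: DAMGO in two steps, submaximal then maximal.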
TRPC6 activator = activates the mouse TRPC6 cation channel | AID 2550 | HEK293-TRPC6 membrane potential dye fluorescence; stronger effect = higher value | B-score at 10 µM | hit rate 0.13% among 310,000 | Q61143;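 active = B-score of the integrated fluorescence ratio above library mean plus 3 SD, and starting fluorescence ratio within library mean plus 5 SD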;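 also: higher score means more depolarization so channel activation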
HEK293 TRPC6 ctr = checks TRPC6 modulator effects in parental HEK293 cells. hit rate 51% among 2,400. membrane potential signal change, % at 10 µM. shares compounds with TRPC6 inhibitor. membrane potential dye fluorescence;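 active = membrane potential signal moves up or down beyond 5 SD from buffer-only wells, on both duplicate plates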
HEK293 MPD ctr 2 = parental HEK293 nonspecific activity of TRPC6 modulators, second screen; shares compounds with TRPC6 inhibitor; membrane potential dye fluorescence; after compound, maximal acetylcholine stimulation; inhibition, % at 10 µM; hit rate 14% among 2,400; AID 488926;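 active = membrane potential signal drops by more than 5 SD from the mean control signal, in both duplicate plates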;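 also: plate controls were acetylcholine ECmax control wells for no effect and buffer only wells for full effect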
TRPC4 ctr mod = mouse TRPC4 off-target activity of TRPC6 modulators; hit rate 69% among 2,400; AID 488927; HEK293 TRPC4/mu-opioid, membrane potential fluorescence; shares compounds with TRPC6 inhibitor; percent change from control (negative = decrease, positive = increase), % at 10 µM;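 active = membrane potential signal moved up or down beyond 5 SD of buffer control wells, in both duplicate plates, actives on both sides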;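 also: plate controls were assay buffer wells for no effect and DAMGO maximal-effect wells for full effect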
TRPC4 ctr inh 2 = mouse TRPC4 off-target activity of TRPC6 modulators, second screen. shares compounds with TRPC6 inhibitor. HEK293 TRPC4/mu-opioid, membrane potential dye fluorescence; stimulated with maximal-effect DAMGO. inhibition, % at 10 µM. hit rate 55% among 2,400. AID 488928;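 active = drop in membrane potential signal beyond 5 SD of the control wells in both duplicate plates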;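 also: TRPC4 counter screen for TRPC6 hits run under conditions tuned for TRPC6 not TRPC4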
TRPC6 block conf = mouse TRPC6 inhibitor confirmation | shares compounds with TRPC6 inhibitor | HEK293-TRPC6, membrane potential dye, ACh-evoked depolarization | inhibition, % at 10 µM | hit rate 43% among 3,300;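 active = fluorescence ratio falls more than 5 SD below the full-stimulation control mean, in both duplicate runs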;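 also: integrated fluorescence ratio of peak minus minimum over baseline after agonist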
TRPC6 act confirm = mouse TRPC6 activator confirmation; shares compounds with TRPC6 inhibitor; HEK293-TRPC6 membrane potential dye fluorescence, FDSS; activation, % at 10 µM; hit rate 11% among 2,800;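 active = ratio signal rise beyond 5 SD above unstimulated control wells' mean, seen in both duplicate runs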;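 also: plate controls were buffer EC0 wells for no effect and acetylcholine ECmax response for full effect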
* hit, by the source's call; i = inactive; / = no result given.

SMILES	TRPC4 PAM	TRPC4 act	TRPC6 inhibitor	TRPC4 block	TRPC6 activator	HEK293 TRPC6 ctr	HEK293 MPD ctr 2	TRPC4 ctr mod	TRPC4 ctr inh 2	TRPC6 block conf	TRPC6 act confirm
CCOc1ccc(N(C(=O)c2cnccn2)C(C(=O)NC2CCCCC2)c2ccc(O)cc2)cc1 (stereo not drawn)	i	i	i	i	i	/	/	/	/	/	/
c1ccc(-c2nn3c(C4CCCCC4)nnc3s2)nc1	i	i	i	i	i	/	/	/	/	/	/
CC(=O)Oc1c(C)c(OC(C)=O)c2c(c1C(C)=O)OC1CC(=O)C(C(C)=O)=C(O)C21C (stereo not drawn)	i	i	i	i	i	/	/	/	/	/	/
N#Cc1cc(-c2ccccc2)nc(N2CCNCC2)n1	i	78*	-6.44*	i	i	i	i	i	68.0%*	65.0%*	i
Cc1cc(C(=O)NC2CCCCC2C)c2ccccc2n1 (stereo not drawn)	i	i	i	i	i	/	/	/	/	/	/
CC(C)Oc1ccc(CN2CCC(n3nccc3NC(=O)CCc3ccccc3)CC2)cc1	i	i	i	i	i	/	/	/	/	/	/
COc1ccc(/C=C2\SC(=NCc3ccccc3)NC2=O)cc1	i	i	-6.21*	i	i	i	i	i	i	i	i
COc1ccccc1C(=O)NCC(=O)NNC(=O)C1COc2ccccc2O1 (stereo not drawn)	i	i	i	i	i	/	/	/	/	/	/
COc1ccccc1OCC(=O)OCC(=O)Nc1sccc1C(N)=O	i	i	-5.42*	i	i	i	i	i	i	i	i
CC1C(=O)N2CCCc3cc(S(=O)(=O)N(C)c4ccccc4)cc1c32 (stereo not drawn)	i	i	i	i	i	/	/	/	/	/	/
COc1cccc(N=Nc2c(N)[nH]n3c(=O)cc(-c4ccccc4)nc23)c1	i	i	-5.26*	i	i	i	i	-20.5%*	65.5%*	i	i
Cc1ccc(OCC(=O)NNC(=O)c2cccnc2)cc1C	i	i	-5.71*	i	i	i	i	i	i	i	i
Cn1cnc(S(=O)(=O)Nc2ccc(OC(F)(F)F)cc2)c1	i	i	i	i	i	/	/	/	/	/	/
COC(=O)C1=C(C)NC(=S)NC1c1ccc(OCC(=O)N2CCCCC2)c(OC)c1 (stereo not drawn)	i	i	i	i	i	/	/	/	/	/	/
Cc1c(C(=O)OC(C)C(C)C[N+](C)(C)C)oc2ccccc12 (stereo not drawn)	i	i	-7.45*	i	i	i	64.0%*	i	i	71.5%*	i

Screening results as filed in PubChem BioAssay.
